Assay results: ChEMBL document CHEMBL3608261, “Metabolically programmed iron chelators” (Bioorg Med Chem, 2015)

Key:
[1] = tested on: Sapajus apella; assay: Iron clearing efficiency in bile duct cannulated Cebus apella assessed as clearance of iron in urine at 75 umol/kg, po […] relative to control; format: functional
[2] = tested on: Sapajus apella; assay: Iron clearing efficiency in bile duct cannulated Cebus apella assessed as clearance of iron at 150 umol/kg, po measured at 3 hrs intervals for up to 48 hrs relative to control; format: functional
[3] = tested on: Sapajus apella; assay: Iron clearing efficiency in bile duct cannulated Cebus apella assessed as clearance of iron in feces at 150 umol/kg, po measured at 3 hrs intervals for up to 48 hrs relative to control; format: functional
[4] = tested on: Sapajus apella; assay: Iron clearing efficiency in bile duct cannulated Cebus apella assessed as clearance of iron in urine at 150 umol/kg, po measured at 3 hrs intervals for up to 48 hrs relative to control; format: functional
[5] = tested on: Rattus norvegicus; assay: Iron clearing efficiency in bile duct cannulated Sprague-Dawley rat assessed as clearance of iron at 300 umol/kg, po measured at 3 hrs intervals for up to 48 hrs relative to control; format: functional
In short: (§1)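 Non-iron-overloaded male Sprague-Dawley rats (400–450 g) with cannulated bile ducts received 300 µmol/kg po or sc. […] Bile was sampled every 3 h for up to 48 h and urine at 24 h intervals. ICE = (treated minus control iron excretion) / theoretical output (2:1 ligand:Fe) × 100 over 48 h. Mean ± SEM.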

[6] = tested on: Rattus norvegicus; assay: Drug metabolism in Sprague-Dawley rat heart assessed as (S)-4'-(HO)-DADFT-PEAA level at 300 umol/kg, sc up to 8 hrs by HPLC analysis; format: ADME, organism-based; settings: in vivo
In short: (§2)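 Male Sprague-Dawley rats (250–350 g) got a single sc dose of the monosodium salt at 300 µmol/kg, n=3 per time point. They were killed with CO2 at 0.5, 1, 2, 4 and 8 h. Citrated cardiac-puncture blood was spun to plasma, and liver, kidney, heart and pancreas were frozen. Tissue was homogenized 1:1 in water, given a methanol rinse, held 30 min at −20 °C, centrifuged and filtered. Read-out was reversed-phase HPLC, UV 310 nm.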

[7] = tested on: Rattus norvegicus; assay: Drug metabolism in Sprague-Dawley rat pancreas assessed as (S)-4'-(HO)-DADFT-PEAA level at 300 umol/kg, sc up to 8 hrs by HPLC analysis; format: ADME, organism-based; settings: in vivo; in short: as §2
[8] = tested on: Rattus norvegicus; assay: Drug metabolism in Sprague-Dawley rat plasma assessed as (S)-4'-(HO)-DADFT-PEAA level at 300 umol/kg, sc after 8 hrs by HPLC analysis; format: ADME, organism-based; settings: in vivo; in short: as §2
[9] = tested on: Sapajus apella; assay: Iron clearing efficiency in bile duct cannulated Cebus apella assessed as clearance of iron in bile at 75 umol/kg, po measured at 3 hrs intervals for up to 48 hrs relative to control; format: functional
[10] = tested on: Rattus norvegicus; assay: Iron clearing efficiency in bile duct cannulated Sprague-Dawley rat assessed as clearance of iron in urine at 300 umol/kg, po measured at 3 hrs intervals for up to 48 hrs relative to control; format: functional
[11] = tested on: Rattus norvegicus; assay: Iron clearing efficiency in bile duct cannulated Sprague-Dawley rat assessed as clearance of iron in bile at 300 umol/kg, po measured at 3 hrs intervals for up to 48 hrs relative to control; format: functional; in short: as §1
[12] = tested on: Rattus norvegicus; assay: Drug metabolism in Sprague-Dawley rat kidney assessed as (S)-4'-(HO)-DADFT-PEAA level at 300 umol/kg, sc up to 8 hrs by HPLC analysis; format: ADME, organism-based; settings: in vivo; in short: as §2
[13] = tested on: Rattus norvegicus; assay: Iron clearing efficiency in bile duct cannulated Sprague-Dawley rat assessed as clearance of iron in bile at 300 umol/kg, sc measured at 3 hrs intervals for up to 48 hrs relative to control; format: functional; in short: as §1
[14] = species: Rattus norvegicus; assay: Iron clearing efficiency in bile duct cannulated Sprague-Dawley rat assessed as […] for up to 48 hrs relative to control; format: functional, Urine
[15] = tested on: Sapajus apella; assay: Iron clearing efficiency in bile duct cannulated Cebus apella assessed as clearance of iron in bile at 75 umol/kg, sc measured at 3 hrs intervals for up to 48 hrs relative to control; format: functional
[16] = tested on: Sapajus apella; assay: Iron clearing efficiency in bile duct cannulated Cebus apella assessed as clearance of iron in urine at 75 umol/kg, sc […] relative to control; format: functional
[17] = Performance ratio, ratio of iron clearing efficiency in […] at 75 umol/kg, po to iron clearing efficiency in bile duct cannulated Sprague-Dawley rat at 300 umol/kg, po; format: functional
In short: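 Performance ratio = mean ICE in iron-overloaded Cebus apella (75 µmol/kg) divided by mean ICE in bile duct-cannulated rats (300 µmol/kg), by the same route.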

[18] = tested on: Sapajus apella; assay: Iron clearing efficiency in bile duct cannulated Cebus apella assessed as clearance of iron in feces at 150 umol/kg, sc measured at 3 hrs intervals for up to 48 hrs relative to control; format: functional
[19] = tested on: Rattus norvegicus; assay: Iron clearing efficiency in bile duct cannulated Sprague-Dawley rat assessed as clearance of iron in urine at 150 umol/kg, sc measured at 3 hrs intervals for up to 48 hrs relative to control; format: functional
[20] = tested on: Sapajus apella; assay: Iron clearing efficiency in bile duct cannulated Cebus apella assessed as clearance of iron in urine at 150 umol/kg, sc measured at 3 hrs intervals for up to 48 hrs relative to control; format: functional
[21] = tested on: Rattus norvegicus; assay: Iron clearing efficiency in bile duct cannulated Sprague-Dawley rat assessed as clearance of iron at 150 umol/kg, sc measured at 3 hrs intervals for up to 48 hrs relative to control

**Q.** With `COCCOCCOc1ccc(C2=N[C@@](C)(C(=O)[O-])CS2)c(O)c1.[Na+]` as the compound, how does the Activity [1] read?
**A.** Its Activity is 17%.

**Q.** Which results are given for `C[C@]1(C(=O)O)CSC(c2cccc(O)c2O)=N1`?
**A.** Activity [2]: 23.1%; Activity [3]: 83%; Activity [4]: 17%

**Q.** For `COc1ccc(C2=N[C@@](C)(C(=O)O)CS2)c(O)c1`, which Activity [5] is on record?
**A.** The Activity was 6.6%.

**Q.** For `C[C@]1(C(=O)O)CSC(c2ccc(OCCOCCO)cc2O)=N1`, which Drug metabolism [6] is on record?
**A.** Its Drug metabolism is “metabolite_detected”.

**Q.** And the Drug metabolism [7]?
**A.** The Drug metabolism was “metabolite_detected”.

**Q.** What about the Drug metabolism [8] of the same compound?
**A.** Its Drug metabolism is “metabolite_notdetected”.

**Q.** And the Activity [9]?
**A.** Its Activity is 54%.

**Q.** And the Activity [10]?
**A.** The Activity was 2%.

**Q.** And the Activity [11]?
**A.** The Activity was 98%.

**Q.** What about the Activity [1] of the same compound?
**A.** Its Activity is 46%.

**Q.** And the Drug metabolism [12]?
**A.** Its Drug metabolism is “metabolite_detected”.

**Q.** For `C[C@]1(C(=O)O)CSC(c2ccc(OCCOCC(=O)O)cc2O)=N1`, which Activity [9] is on record?
**A.** Its Activity is 51%.

**Q.** And the Activity [10]?
**A.** Its Activity is 0%.

**Q.** And the Activity [11]?
**A.** Its Activity is 100%.

**Q.** What about the Activity [1] of the same compound?
**A.** Its Activity is 49%.

**Q.** With `COCCCCCCOc1ccc(C2=N[C@@](C)(C(=O)O)CS2)c(O)c1` as the compound, how does the Activity [10] read?
**A.** The Activity was 1%.

**Q.** And the Activity [11]?
**A.** The Activity was 99%.

**Q.** With `C[C@]1(C(=O)O)CSC(c2ccc(OCCCCCC(=O)O)cc2O)=N1` as the compound, how does the Activity [9] read?
**A.** The Activity was 82%.

**Q.** And the Activity [10]?
**A.** Its Activity is 6%.

**Q.** And the Activity [11]?
**A.** The Activity was 94%.

**Q.** And the Activity [1]?
**A.** The Activity was 18%.

**Q.** Which results are given for `C[C@]1(C(=O)O)CSC(c2ccc(OCCCC(=O)O)cc2O)=N1`?
**A.** Activity [9]: 97%; Activity [10]: 11%; Activity [11]: 89%; Activity [1]: 3%

**Q.** With `C[C@]1(C(=O)O)CSC(c2ccc(OCC(=O)O)cc2O)=N1` as the compound, how does the Activity [9] read?
**A.** Its Activity is 60%.

**Q.** What about the Activity [10] of the same compound?
**A.** The Activity was 11%.

**Q.** What about the Activity [11] of the same compound?
**A.** Its Activity is 89%.

**Q.** What about the Activity [1] of the same compound?
**A.** Its Activity is 40%.

**Q.** With `C[C@]1(C(=O)[O-])CSC(c2ccc(OCCOCC(=O)O)cc2O)=N1.[Na+]` as the compound, how does the Activity [13] read?
**A.** Its Activity is 99%.

**Q.** What about the Activity [14] of the same compound?
**A.** The Activity was 1%.

**Q.** And the Activity [15]?
**A.** The Activity was 84%.

**Q.** And the Activity [16]?
**A.** Its Activity is 16%.

**Q.** Which Activity [13] does the source give for `C[C@]1(C(=O)[O-])CSC(c2ccc(OCCCCCC(=O)O)cc2O)=N1.[Na+]` here?
**A.** The Activity was 96%.

**Q.** What about the Activity [14] of the same compound?
**A.** Its Activity is 4%.

**Q.** What about the Activity [15] of the same compound?
**A.** Its Activity is 69%.

**Q.** What about the Activity [16] of the same compound?
**A.** Its Activity is 31%.

**Q.** And the Ratio [17]?
**A.** Its Ratio is 1.2.

**Q.** With `C[C@]1(C(=O)[O-])CSC(c2ccc(OCCCC(=O)O)cc2O)=N1.[Na+]` as the compound, how does the Activity [13] read?
**A.** Its Activity is 95%.

**Q.** What about the Activity [14] of the same compound?
**A.** The Activity was 5%.

**Q.** And the Activity [15]?
**A.** The Activity was 78%.

**Q.** What about the Activity [16] of the same compound?
**A.** The Activity was 22%.

**Q.** Which Activity [13] does the source give for `C[C@]1(C(=O)[O-])CSC(c2ccc(OCC(=O)O)cc2O)=N1.[Na+]` here?
**A.** The Activity was 94%.

**Q.** What about the Activity [15] of the same compound?
**A.** Its Activity is 53%.

**Q.** And the Activity [16]?
**A.** Its Activity is 47%.

**Q.** Which Activity [5] does the source give for `COCCOCCOCCOc1ccc(C2=N[C@@](C)(C(=O)O)CS2)c(O)c1` here?
**A.** Its Activity is 5.5%.

**Q.** Which Activity [2] does the source give for `COCCOCCOCCOc1cccc(C2=N[C@@](C)(C(=O)O)CS2)c1O` [DEFERITAZOLE] here?
**A.** The Activity was 23%.

**Q.** What about the Activity [3] of the same compound?
**A.** Its Activity is 95%.

**Q.** What about the Activity [4] of the same compound?
**A.** The Activity was 5%.

**Q.** What does the source list for `CC(=O)N(O)CCCCCNC(=O)CCC(=O)N(O)CCCCCNC(=O)CCC(=O)N(O)CCCCCN` [DEFEROXAMINE]?
**A.** Activity [18]: 45%; Activity [19]: 26%; Activity [20]: 55%; Activity [21]: 74%
